Data reported in ChEMBL document CHEMBL1914420, “Investigation of the pyrazinones as PDE5 inhibitors: evaluation of regioisomeric projections into the solvent region” (Bioorg Med Chem Lett, 2011).
pIC50: −log10 of the molar value. Values belong to the compound of their own block, whether it stands above or below them.

Key:
[1] = molecular target: cGMP-specific 3',5'-cyclic phosphodiesterase (Homo sapiens, UniProt O76074); assay: Inhibition of PDE5
[2] = Selectivity ratio of IC50 for PDE6 to IC50 for PDE5
How it was run: (§1)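 Fold selectivity calculated as PDE11 IC50/PDE5 IC50 or PDE6 IC50/PDE5 IC50, with IC50 values in nM.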

[3] = Selectivity ratio of IC50 for PDE11 to IC50 for PDE5; how it was run: as §1
[4] = molecular target: 3',5'-cyclic-AMP phosphodiesterase 7B (Homo sapiens, UniProt Q9NP56); assay: Inhibition of PDE7B
3',5'-cyclic-AMP phosphodiesterase 7B, sequence (Q9NP56 whole entry): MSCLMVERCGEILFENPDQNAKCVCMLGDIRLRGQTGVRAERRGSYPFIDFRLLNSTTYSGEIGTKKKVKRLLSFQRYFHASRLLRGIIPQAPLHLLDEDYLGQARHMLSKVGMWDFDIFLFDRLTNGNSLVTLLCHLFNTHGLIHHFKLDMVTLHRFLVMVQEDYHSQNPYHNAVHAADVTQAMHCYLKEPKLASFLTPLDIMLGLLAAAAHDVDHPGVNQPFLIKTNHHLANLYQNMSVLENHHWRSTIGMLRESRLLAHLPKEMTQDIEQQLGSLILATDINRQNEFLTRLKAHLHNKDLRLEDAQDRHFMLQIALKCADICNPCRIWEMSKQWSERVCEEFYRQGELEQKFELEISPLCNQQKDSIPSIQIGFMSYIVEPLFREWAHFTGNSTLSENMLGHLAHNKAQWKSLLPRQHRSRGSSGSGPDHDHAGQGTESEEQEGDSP

[5] = molecular target: High affinity cAMP-specific and IBMX-insensitive 3',5'-cyclic phosphodiesterase 8A (Homo sapiens, UniProt O60658); assay: Inhibition of PDE8A
[6] = molecular target: High affinity cAMP-specific and IBMX-insensitive 3',5'-cyclic phosphodiesterase 8B (Homo sapiens, UniProt O95263); assay: Inhibition of PDE8B
[7] = Inhibition of PDE9
[8] = Inhibition of PDE10
[9] = molecular target: T1, Adenosine receptor A1 (Homo sapiens, UniProt P30542); assay: Inhibition of adenosine A1 receptor
T1 sequence (P30542 whole entry): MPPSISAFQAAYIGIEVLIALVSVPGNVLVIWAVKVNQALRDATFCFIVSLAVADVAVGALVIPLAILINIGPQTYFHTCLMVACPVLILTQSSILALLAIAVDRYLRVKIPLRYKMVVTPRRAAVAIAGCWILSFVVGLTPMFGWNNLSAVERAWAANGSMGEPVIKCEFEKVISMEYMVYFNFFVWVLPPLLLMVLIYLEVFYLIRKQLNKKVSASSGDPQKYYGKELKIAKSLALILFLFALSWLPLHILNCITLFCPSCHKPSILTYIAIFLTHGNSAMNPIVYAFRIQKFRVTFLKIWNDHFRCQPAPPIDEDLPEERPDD

[10] = molecular target: Acetylcholinesterase (Homo sapiens, UniProt P22303); assay: Inhibition of acetylcholinesterase
[11] = Solubility of the compound at pH 6.5; format: physicochemical; conditions: buffer
[12] = Metabolic stability in human liver microsomes assessed as compound remaining after 1 hr; format: ADME, Microsome; conditions: read-out: Stability
How it was run: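 Human liver microsomes; percent parent compound remaining after 1 h incubation.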

[13] = Clearance in rat at 2 mg/kg at pH 5; format: ADME, organism-based; parameters: dose 2 mg/kg; conditions: in vivo
[14] = Volume of distribution in rat; format: ADME, organism-based; conditions: in vivo
[15] = organism: Rattus norvegicus; assay: Unbound volume of distribution in rat; format: ADME, organism-based; conditions: in vivo
[16] = Clearance in dog at 2 mg/kg; format: ADME, organism-based, Canis lupus familiaris; parameters: dose 2 mg/kg; conditions: in vivo
How it was run: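 Clearance in mL/min/kg after a 2 mpk dose (n = 3) in vehicle 70% PEG400/20% 0.05 M citrate buffer/10% ethanol, pH 5.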

[17] = Volume of distribution in dog; format: ADME, organism-based, Canis lupus familiaris; conditions: in vivo
How it was run: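 Volume of distribution expressed in L/kg.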

[18] = Oral bioavailability in rat at 2 mg/kg; format: ADME, organism-based; conditions: in vivo
[19] = molecular target: CYP2C9 (Homo sapiens, UniProt P11712); assay: Inhibition of CYP2C9 at 3 uM; format: ADME
[20] = molecular target: CYP2D6 (Homo sapiens, UniProt P10635); assay: Inhibition of CYP2D6 at 3 uM; format: ADME
[21] = molecular target: CYP3A4 (Homo sapiens, UniProt P08684); assay: Inhibition of CYP3A4 at 3 uM; format: ADME
[22] = tested on: Rattus norvegicus; assay: Antihypertensive activity in spontaneous hypertensive rat assessed as reduction in systolic blood pressure at 20 mg/kg measured after 24 hrs; format: functional, Artery
[23] = molecular target: Dual specificity calcium/calmodulin-dependent 3',5'-cyclic nucleotide phosphodiesterase 1A (Homo sapiens, UniProt P54750); assay: Inhibition of PDE1A
[24] = molecular target: Dual specificity calcium/calmodulin-dependent 3',5'-cyclic nucleotide phosphodiesterase 1B (Homo sapiens, UniProt Q01064); assay: Inhibition of PDE1B
Dual specificity calcium/calmodulin-dependent 3',5'-cyclic nucleotide phosphodiesterase 1B, sequence (Q01064 whole entry): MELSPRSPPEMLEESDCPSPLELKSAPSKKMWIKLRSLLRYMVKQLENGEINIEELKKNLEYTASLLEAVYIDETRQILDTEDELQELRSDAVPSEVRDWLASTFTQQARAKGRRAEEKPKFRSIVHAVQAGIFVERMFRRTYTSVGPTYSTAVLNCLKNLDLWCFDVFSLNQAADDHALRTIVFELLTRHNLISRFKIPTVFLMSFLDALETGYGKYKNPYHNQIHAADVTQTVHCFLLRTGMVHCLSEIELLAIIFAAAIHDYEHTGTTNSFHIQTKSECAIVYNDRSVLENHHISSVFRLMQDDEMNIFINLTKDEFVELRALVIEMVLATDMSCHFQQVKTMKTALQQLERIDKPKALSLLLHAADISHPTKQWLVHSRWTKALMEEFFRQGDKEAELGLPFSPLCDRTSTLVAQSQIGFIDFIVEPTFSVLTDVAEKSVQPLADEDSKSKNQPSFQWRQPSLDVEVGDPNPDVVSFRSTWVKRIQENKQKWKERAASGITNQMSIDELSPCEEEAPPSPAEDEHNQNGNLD

[25] = molecular target: Dual specificity calcium/calmodulin-dependent 3',5'-cyclic nucleotide phosphodiesterase 1C (Homo sapiens, UniProt Q14123); assay: Inhibition of PDE1C
Dual specificity calcium/calmodulin-dependent 3',5'-cyclic nucleotide phosphodiesterase 1C, sequence (Q14123 whole entry): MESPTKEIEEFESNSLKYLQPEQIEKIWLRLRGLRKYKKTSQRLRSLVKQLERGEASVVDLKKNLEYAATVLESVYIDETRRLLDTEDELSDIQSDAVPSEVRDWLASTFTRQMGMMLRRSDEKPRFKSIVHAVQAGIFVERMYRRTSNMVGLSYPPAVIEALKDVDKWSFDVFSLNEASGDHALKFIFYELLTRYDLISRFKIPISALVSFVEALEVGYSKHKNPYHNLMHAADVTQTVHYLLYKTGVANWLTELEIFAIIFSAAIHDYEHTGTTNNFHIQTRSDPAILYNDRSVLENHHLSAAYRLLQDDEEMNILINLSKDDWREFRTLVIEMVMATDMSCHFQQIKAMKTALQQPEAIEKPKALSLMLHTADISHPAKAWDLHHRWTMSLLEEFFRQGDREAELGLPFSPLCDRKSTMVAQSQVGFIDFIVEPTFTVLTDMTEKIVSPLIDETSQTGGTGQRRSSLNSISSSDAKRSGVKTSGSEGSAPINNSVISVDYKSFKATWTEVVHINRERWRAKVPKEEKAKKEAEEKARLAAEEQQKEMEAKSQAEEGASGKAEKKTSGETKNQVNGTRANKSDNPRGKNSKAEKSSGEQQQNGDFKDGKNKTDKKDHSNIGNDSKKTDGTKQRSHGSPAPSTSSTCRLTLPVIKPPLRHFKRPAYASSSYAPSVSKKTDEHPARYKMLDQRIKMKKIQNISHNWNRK

[26] = Inhibition of PDE2
[27] = molecular target: cGMP-inhibited 3',5'-cyclic phosphodiesterase 3A (Homo sapiens, UniProt Q14432); assay: Inhibition of PDE3A
[28] = molecular target: cGMP-inhibited 3',5'-cyclic phosphodiesterase 3B (Homo sapiens, UniProt Q13370); assay: Inhibition of PDE3B
cGMP-inhibited 3',5'-cyclic phosphodiesterase 3B, sequence (Q13370 whole entry): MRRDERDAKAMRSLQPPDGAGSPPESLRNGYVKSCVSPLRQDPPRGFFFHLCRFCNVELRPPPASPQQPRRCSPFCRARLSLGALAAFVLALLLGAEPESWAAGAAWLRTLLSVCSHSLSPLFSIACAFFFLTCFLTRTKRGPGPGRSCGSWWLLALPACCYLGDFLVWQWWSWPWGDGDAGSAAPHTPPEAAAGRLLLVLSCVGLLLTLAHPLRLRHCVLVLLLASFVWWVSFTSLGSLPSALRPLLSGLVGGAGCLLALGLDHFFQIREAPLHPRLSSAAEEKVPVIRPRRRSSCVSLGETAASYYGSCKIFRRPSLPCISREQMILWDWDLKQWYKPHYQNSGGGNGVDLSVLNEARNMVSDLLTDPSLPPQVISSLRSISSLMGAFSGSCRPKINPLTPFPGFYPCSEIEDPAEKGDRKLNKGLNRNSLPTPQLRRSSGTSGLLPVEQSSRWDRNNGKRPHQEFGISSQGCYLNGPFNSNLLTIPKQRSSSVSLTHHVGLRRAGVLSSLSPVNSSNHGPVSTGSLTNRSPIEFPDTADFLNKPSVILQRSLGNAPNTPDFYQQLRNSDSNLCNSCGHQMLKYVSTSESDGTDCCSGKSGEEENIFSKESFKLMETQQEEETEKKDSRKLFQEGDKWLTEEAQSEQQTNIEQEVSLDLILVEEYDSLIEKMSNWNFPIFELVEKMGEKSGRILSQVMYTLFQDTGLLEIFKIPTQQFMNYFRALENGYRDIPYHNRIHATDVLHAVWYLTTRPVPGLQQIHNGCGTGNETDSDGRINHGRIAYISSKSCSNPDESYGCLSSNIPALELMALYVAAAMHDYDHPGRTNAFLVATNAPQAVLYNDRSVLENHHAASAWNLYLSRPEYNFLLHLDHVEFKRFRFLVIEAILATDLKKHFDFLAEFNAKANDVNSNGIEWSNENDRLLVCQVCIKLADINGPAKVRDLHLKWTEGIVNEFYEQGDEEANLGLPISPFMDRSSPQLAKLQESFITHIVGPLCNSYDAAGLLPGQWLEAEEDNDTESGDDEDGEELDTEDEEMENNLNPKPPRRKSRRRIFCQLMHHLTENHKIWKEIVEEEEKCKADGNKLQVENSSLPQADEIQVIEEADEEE

[29] = molecular target: 3',5'-cyclic-AMP phosphodiesterase 4A (Homo sapiens, UniProt P27815); assay: Inhibition of PDE4A
[30] = molecular target: 3',5'-cyclic-AMP phosphodiesterase 4B (Homo sapiens, UniProt Q07343); assay: Inhibition of PDE4B
3',5'-cyclic-AMP phosphodiesterase 4B, sequence (Q07343 whole entry): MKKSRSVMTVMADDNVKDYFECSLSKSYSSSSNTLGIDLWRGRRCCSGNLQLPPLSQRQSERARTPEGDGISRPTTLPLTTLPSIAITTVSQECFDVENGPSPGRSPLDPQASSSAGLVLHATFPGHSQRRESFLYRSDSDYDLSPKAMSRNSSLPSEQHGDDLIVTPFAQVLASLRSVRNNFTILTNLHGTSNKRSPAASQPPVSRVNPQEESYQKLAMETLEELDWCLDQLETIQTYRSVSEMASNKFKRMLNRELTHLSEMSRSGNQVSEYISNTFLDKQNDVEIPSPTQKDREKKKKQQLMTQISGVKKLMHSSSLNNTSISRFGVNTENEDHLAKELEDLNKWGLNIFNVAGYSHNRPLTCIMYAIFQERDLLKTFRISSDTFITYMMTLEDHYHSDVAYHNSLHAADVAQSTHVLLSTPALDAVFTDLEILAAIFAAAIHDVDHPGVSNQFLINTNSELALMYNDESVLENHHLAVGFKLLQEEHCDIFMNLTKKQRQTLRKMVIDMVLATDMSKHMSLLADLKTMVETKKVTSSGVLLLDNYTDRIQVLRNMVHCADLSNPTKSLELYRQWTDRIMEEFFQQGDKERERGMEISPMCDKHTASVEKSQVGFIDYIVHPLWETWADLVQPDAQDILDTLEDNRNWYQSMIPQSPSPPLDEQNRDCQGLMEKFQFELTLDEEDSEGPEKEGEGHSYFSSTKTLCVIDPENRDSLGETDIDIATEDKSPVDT

[31] = molecular target: 3',5'-cyclic-AMP phosphodiesterase 4C (Homo sapiens, UniProt Q08493); assay: Inhibition of PDE4C
3',5'-cyclic-AMP phosphodiesterase 4C, sequence (Q08493 whole entry): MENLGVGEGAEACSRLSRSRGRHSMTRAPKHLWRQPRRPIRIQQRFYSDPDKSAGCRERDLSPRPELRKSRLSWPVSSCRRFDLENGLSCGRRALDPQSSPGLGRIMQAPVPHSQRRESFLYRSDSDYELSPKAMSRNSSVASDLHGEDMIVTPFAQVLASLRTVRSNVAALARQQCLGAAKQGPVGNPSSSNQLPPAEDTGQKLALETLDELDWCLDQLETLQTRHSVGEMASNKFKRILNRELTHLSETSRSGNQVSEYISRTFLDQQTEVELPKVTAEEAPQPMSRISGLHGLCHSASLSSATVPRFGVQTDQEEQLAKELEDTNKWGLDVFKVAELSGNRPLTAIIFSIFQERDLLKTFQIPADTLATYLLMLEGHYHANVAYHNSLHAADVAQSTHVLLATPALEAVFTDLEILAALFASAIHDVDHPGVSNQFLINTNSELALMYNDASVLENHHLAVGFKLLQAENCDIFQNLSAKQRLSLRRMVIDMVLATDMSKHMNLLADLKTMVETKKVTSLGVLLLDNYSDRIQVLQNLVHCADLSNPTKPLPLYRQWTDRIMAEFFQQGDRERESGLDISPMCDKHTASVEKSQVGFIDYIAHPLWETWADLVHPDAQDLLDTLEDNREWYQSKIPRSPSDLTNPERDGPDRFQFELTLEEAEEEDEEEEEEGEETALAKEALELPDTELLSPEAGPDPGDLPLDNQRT

[32] = molecular target: High affinity 3',5'-cyclic-AMP phosphodiesterase 7A (Homo sapiens, UniProt Q13946); assay: Inhibition of PDE7A
High affinity 3',5'-cyclic-AMP phosphodiesterase 7A, sequence (Q13946 whole entry): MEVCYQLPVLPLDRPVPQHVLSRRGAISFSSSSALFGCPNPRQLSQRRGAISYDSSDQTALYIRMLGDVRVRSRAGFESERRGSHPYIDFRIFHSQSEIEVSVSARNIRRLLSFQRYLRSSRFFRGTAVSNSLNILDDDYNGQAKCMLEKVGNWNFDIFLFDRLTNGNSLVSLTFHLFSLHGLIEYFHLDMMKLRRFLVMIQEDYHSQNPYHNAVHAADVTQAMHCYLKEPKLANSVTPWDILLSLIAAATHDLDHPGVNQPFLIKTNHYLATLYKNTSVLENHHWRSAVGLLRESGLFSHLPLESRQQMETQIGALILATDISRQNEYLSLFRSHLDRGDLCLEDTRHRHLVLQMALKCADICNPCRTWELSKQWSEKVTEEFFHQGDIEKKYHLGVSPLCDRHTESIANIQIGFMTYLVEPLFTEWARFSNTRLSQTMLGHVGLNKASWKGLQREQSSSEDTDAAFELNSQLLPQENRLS

- pIC50 [1]: 9.19
- Ratio IC50 [2]: 818
- Ratio IC50 [3]: > 311
Compound: COc1ccc(-c2cc3c(nn2)c(N2CCN(CCO)CC2)nc(=O)n3CCOCC(F)(F)F)cn1

- pIC50 [1]: 9.66
- Ratio IC50 [2]: 290
- Ratio IC50 [3]: 240
Compound: CCCOCCn1c(=O)nc(NCCO)c2nnc(-c3ccc(OC)nc3)cc21

- pIC50 [1]: 8.83
- Ratio IC50 [2]: 119
- Ratio IC50 [3]: 199
Compound: CCOCCn1c(=O)nc(NCC(=O)N(C)C)c2nnc(-c3ccc(OC)nc3)cc21

- pIC50 [1]: 9.36
- Ratio IC50 [2]: 296
- Ratio IC50 [3]: 277
Compound: CCCOCCn1c(=O)nc(NCC(=O)N(C)C)c2nnc(-c3ccc(OC)nc3)cc21

Compound: CCCOCCn1c(=O)nc(NC2CCC(O)CC2)c2nnc(-c3ccc(OC)nc3)cc21 (configuration not stated)
- pIC50 [4]: < 5.70
- pIC50 [5]: < 5.70
- pIC50 [6]: < 5.70
- pIC50 [7]: < 5.70
- pIC50 [8]: < 5.70
- pIC50 [9]: 6.36
- pIC50 [10]: 5.25
- solubility [11]: > 100 µM
- remaining at 1 h [12]: 72%
- clearance [13]: 2.4 mL/min/kg
- Vd [14]: 0.6 L/kg
- Vdu [15]: 4.8 L/kg
- clearance [16]: 1.6 mL/min/kg
- Vd [17]: 0.3 L/kg
- bioavailability [18]: 85%
- pIC50 [1]: 10.70
- Ratio IC50 [2]: 108
- Ratio IC50 [3]: 741
- inhibition at 3 µM [19]: 9%
- inhibition at 3 µM [20]: 5%
- inhibition at 3 µM [21]: 23%
- Activity [22]: 20 mmHg
- pIC50 [23]: < 5.70
- pIC50 [24]: < 5.70
- pIC50 [25]: < 5.70
- pIC50 [26]: < 5.70
- pIC50 [27]: < 5.70
- pIC50 [28]: < 5.70
- pIC50 [29]: < 5.70
- pIC50 [30]: < 5.70
- pIC50 [31]: < 5.70
- pIC50 [32]: < 5.70

- pIC50 [1]: 8.89
- Ratio IC50 [2]: 124
- Ratio IC50 [3]: 834
Compound: CCCOCCn1c(=O)nc(N2CCN(CCO)CC2)c2nnc(-c3ccc(OC)nc3)cc21

- pIC50 [1]: 10.30
- Ratio IC50 [2]: 139
- Ratio IC50 [3]: 250
Compound: CCCOCCn1c(=O)nc(NCCC(=O)O)c2nnc(-c3ccc(OC)nc3)cc21

- pIC50 [1]: 9.55
- Ratio IC50 [2]: 194
- Ratio IC50 [3]: 240
Compound: CCCOCCn1c(=O)nc(N2CCC(O)CC2)c2nnc(-c3ccc(OC)nc3)cc21

- pIC50 [1]: 10.30
- Ratio IC50 [2]: 145
- Ratio IC50 [3]: 129
Compound: CCCOCCn1c(=O)nc(NC(C)(C)C(=O)O)c2nnc(-c3ccc(OC)nc3)cc21

- pIC50 [1]: 10.05
- Ratio IC50 [2]: 573
- Ratio IC50 [3]: 6820
Compound: CCCOCCn1c(=O)nc(NCCN2CCOCC2)c2nnc(-c3ccc(OC)nc3)cc21

- pIC50 [1]: 10.22
- Ratio IC50 [2]: 162
- Ratio IC50 [3]: 297
Compound: CCCOCCn1c(=O)nc(N2CCCC(C(=O)O)C2)c2nnc(-c3ccc(OC)nc3)cc21 (configuration not stated)

- pIC50 [1]: 10.40
- Ratio IC50 [2]: 254
- Ratio IC50 [3]: 1060
Compound: CCCOCCn1c(=O)nc(N2CCC(CC(=O)O)CC2)c2nnc(-c3ccc(OC)nc3)cc21

- pIC50 [1]: 10.40
Compound: COc1ccc(-c2cc3c(nn2)c(NC2CCC(O)CC2)nc(=O)n3CCOCC(F)(F)F)cn1 (configuration not stated)

- pIC50 [1]: 8.86
- Ratio IC50 [2]: 181
- Ratio IC50 [3]: > 1450
Compound: CCCOCCn1c(=O)nc(N2CCN(CCO)CC2)c2cnc(-c3ccc(OC)nc3)cc21

- pIC50 [1]: 9.46
- Ratio IC50 [2]: 245
- Ratio IC50 [3]: 1770
Compound: CCCOCCn1c(=O)c(N2CCN(CCO)CC2)nc2ncc(-c3ccc(OC)nc3)cc21

- Ratio IC50 [2]: 158
- Ratio IC50 [3]: 4860
Compound: CCCOCCn1c(=O)c(NCCN2CCOCC2)nc2cnc(-c3ccc(OC)nc3)cc21

- pIC50 [1]: 10.00
- Ratio IC50 [2]: 143
- Ratio IC50 [3]: 1330
Compound: CCCOCCn1c(=O)nc(N2CCN(CC(=O)O)CC2)c2nnc(-c3ccc(OC)nc3)cc21
